Measured values taken from ChEMBL document CHEMBL1133668, “Synthesis and antiviral activity of novel anti-VZV 5-substituted uracil nucleosides with a cyclopropane sugar moiety” (J Med Chem, 2000).
≈ marks a conversion by molar mass, not a printed value.

Columns and labels:
[1] = test system: Vero; assay: Tested for cytotoxicity in vero cells, activity is expressed as CC50.; format: functional; settings: Chlorocebus sabaeus
[2] = test system: HEL; assay: Tested for inhibitory activity against Varicella zoster virus(VZV) by plaque reduction assay using HEL cells; format: functional, cell-based; settings: Homo sapiens
[3] = Tested for inhibitory activity against Herpes simplex virus type-1(HSV-1), activity is expressed as IC50.; format: functional
[4] = test system: MRC5; assay: Tested for Antiherpetic activity against HSV-1 from Tomioka strain in MRC-5 cell lines.; format: functional, cell-based; settings: Homo sapiens
In short: (§1)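 Plaque reduction assay in MRC-5 cells, with HSV-1 Tomioka or HSV-2 strain 186 as the challenge virus. […] MRC-5 cells came from a commercial source.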

[5] = test system: HEL; assay: Tested for Antiherpetic activity against VZV from clinical isolates of HEL cell lines.(average of 11 isolates); format: functional, cell-based; settings: Homo sapiens
[6] = test system: HEL; assay: Tested for Antiherpetic activity against VZV from Kawaguchi strain in HEL cell lines.; format: functional, cell-based; settings: Homo sapiens
[7] = test system: MRC5; assay: Tested for Antiherpetic activity against HSV-2 from 186 strain in MRC-5 cell lines.; format: functional, cell-based; settings: Homo sapiens; in short: as §1
[8] = test system: MRC5; assay: Tested for Antiherpetic activity against VZV from clinical isolates of MRC-5 cell lines.(average of six isolates); format: functional, cell-based; settings: Homo sapiens

`O=c1[nH]c(=O)n(CC2(CO)CC2CO)cc1/C=C/Cl` (configuration not stated) gave a CC50 [1] greater than 500 µg/mL, an IC50 [2] of 0.07 µg/mL (≈ 0.244 µM) and an IC50 [3] of 4.3 µg/mL (≈ 15 µM).

With `Nc1nc(O)c2ncn(CCC(CO)CO)c2n1` [PENCICLOVIR] the IC50 [4] was 0.54 µg/mL (≈ 2.13 µM), the IC50 [5] was 10 µg/mL (≈ 39.5 µM) and the IC50 [6] was 5.6 µg/mL (≈ 22.1 µM). It also gave an IC50 [7] of 1.2 µg/mL (≈ 4.74 µM).

`Nc1nc2c(ncn2COCCO)c(=O)[nH]1` [ACYCLOVIR] showed an IC50 [4] of 0.29 µg/mL (≈ 1.29 µM), a CC50 [1] of 820 µg/mL (≈ 3640 µM) and an IC50 [3] of 0.81 µg/mL (≈ 3.6 µM). The IC50 [7] was 0.25 µg/mL (≈ 1.11 µM).

In the case of `Cc1cn(CC2(CO)CC2CO)c(=O)[nH]c1=O` (configuration not stated), the CC50 [1] is reported as greater than 500 µg/mL, the IC50 [2] is reported as greater than 100 µg/mL and the IC50 [3] is reported as greater than 500 µg/mL.

`O=c1[nH]c(=O)n(CC2(CO)CC2CO)cc1/C=C/I` (configuration not stated) showed a CC50 [1] of 330 µg/mL (≈ 873 µM), an IC50 [2] of 0.054 µg/mL (≈ 0.143 µM) and an IC50 [3] of 24.6 µg/mL (≈ 65.1 µM).

Work on `O=c1[nH]c(=O)n(CC2(CO)CC2CO)cc1I` (configuration not stated) yielded a CC50 [1] greater than 500 µg/mL, an IC50 [2] of 9.3 µg/mL (≈ 26.4 µM) and an IC50 [3] of 90 µg/mL (≈ 256 µM).

Work on `O=c1[nH]c(=O)n(CC2(CO)CC2CO)cc1F` (configuration not stated) yielded a CC50 [1] greater than 500 µg/mL, an IC50 [2] greater than 100 µg/mL and an IC50 [3] greater than 500 µg/mL.

`Nc1nc(O)c2ncn(C[C@]3(CO)C[C@H]3CO)c2n1` showed an IC50 [8] of 0.21 µg/mL (≈ 0.792 µM), an IC50 [4] of 0.0093 µg/mL (≈ 0.0351 µM) and a CC50 [1] of 240 µg/mL (≈ 905 µM). For the same compound, the IC50 [2] was 0.67 µg/mL (≈ 2.53 µM), the IC50 [6] was 0.67 µg/mL (≈ 2.53 µM) and the IC50 [3] was 0.02 µg/mL (≈ 0.0754 µM). The IC50 [7] was 0.12 µg/mL (≈ 0.452 µM).

`O=c1ccn(CC2(CO)CC2CO)c(=O)[nH]1` (configuration not stated) gave a CC50 [1] greater than 500 µg/mL, an IC50 [2] greater than 100 µg/mL and an IC50 [3] greater than 500 µg/mL.

`C#Cc1cn(CC2(CO)CC2CO)c(=O)[nH]c1=O` (configuration not stated) gave a CC50 [1] greater than 500 µg/mL, an IC50 [2] greater than 100 µg/mL and an IC50 [3] of 310 µg/mL (≈ 1240 µM).

Work on `O=c1[nH]c(=O)n([C@@H]2O[C@H](CO)[C@@H](O)[C@H]2O)cc1/C=C/Br` yielded an IC50 [8] of 0.00031 µg/mL (≈ 0.000888 µM) and an IC50 [4] of 0.14 µg/mL (≈ 0.401 µM).

`O=c1[nH]c(=O)n(CC2(CO)CC2CO)cc1/C=C/Br` (configuration not stated) gave an IC50 [8] of 0.035 µg/mL (≈ 0.106 µM), an IC50 [4] of 0.77 µg/mL (≈ 2.33 µM) and a CC50 [1] greater than 500 µg/mL. It also gave an IC50 [2] of 0.027 µg/mL (≈ 0.0815 µM), an IC50 [5] of 0.097 µg/mL (≈ 0.293 µM) and an IC50 [6] of 0.027 µg/mL (≈ 0.0815 µM). The IC50 [3] was 14.5 µg/mL (≈ 43.8 µM) and the IC50 [7] was greater than 100 µg/mL.

Work on `O=c1[nH]c(=O)n(CC2(CO)CC2CO)cc1Cl` (configuration not stated) yielded a CC50 [1] greater than 500 µg/mL, an IC50 [2] greater than 100 µg/mL and an IC50 [3] of 295 µg/mL (≈ 1130 µM).

In the case of `O=c1[nH]c(=O)n(CC2(CO)CC2CO)cc1Br` (configuration not stated), the CC50 [1] is reported as greater than 500 µg/mL, the IC50 [2] is reported as 97 µg/mL (≈ 318 µM) and the IC50 [3] is reported as 215 µg/mL (≈ 705 µM).
